PolyA inh: yeast polyadenylation inhibition; AID 1875; S. cerevisiae SKY197-pL101 polyadenylation reporter, beta-gal luminescence; efflux-impaired pdr1/pdr3 knockout yeast; score 100 = 6 SD above DMSO; 300,000 tested, 0.02% active; activity score, % at 12 µM;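 active means lowest replicate activity score at least 50, where 100 means six control SD above control mean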;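 further: yeast exposed to compound for 9 h at 30 °C; higher score means more reporter readthrough which indicates perturbed polyadenylation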
IMP-1 inh-1: inhibitors of Pseudomonas aeruginosa IMP-1 metallo-beta-lactamase; purified IMP-1, nitrocefin hydrolysis, epi-absorbance fluorescence; inhibition, % at 5.6 µM; 290,000 tested, 0.45% active;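 active means inhibition above the mean plus 3 SD of all compounds in the same screening run, cut at about 4.5% in these data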;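 further: 0% = IMP-1 with DMSO and 100% = DMSO wells lacking enzyme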
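Material – recombinant IMP-1 enzyme, purified · Amount – IMP-1 0.2 nM before substrate addition · Medium – HEPES buffer pH 7.1 with ZnSO4 and Brij 35 · Timing – 25 °C, 15 min preincubation, 25 min reaction · Measured by – plate fluorescence quenching by hydrolysis product, ex 480/em 530 nm · Read-out – percent enzyme inhibition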
NALP3 yeast inh: inhibitors of NALP3 inflammasome in yeast; Yeast reconstituted NLRP3/ASC/caspase-1, beta-gal luminescence, 24 h; inhibition, % at 10 µM; 330,000 tested, 0.39% active; AID 2825;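 active means inhibition of 50% or more; inactive means inhibition below 50%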;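 further: plate controls were induced DMSO wells for no effect and uninduced yeast grown without galactose for full effect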
VIM-2 inh: inhibitors of Pseudomonas aeruginosa VIM-2 metallo-beta-lactamase; purified VIM-2, nitrocefin hydrolysis, epi-absorbance fluorescence; inhibition, % at 5.6 µM; 290,000 tested, 0.89% active;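 active means inhibition above the mean of all tested compounds plus 3 SD, cutoff set per screening run, cut at about 7.5% in these data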;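 further: red hydrolysis product quenches plate fluorescence so inhibitors raise well fluorescence; 0% = enzyme with DMSO and 100% = DMSO without enzyme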
Mot1-301 SUMO: SUMOylation pathway inhibition by Mot1-301 growth rescue; S. cerevisiae Mot1-301 growth rescue, ATP luminescence, 38.5C; percent above DMSO median, 100 means doubled; growth rescue, % at 18.8 µM; 320,000 tested, 1% active; AID 2716;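 active means every valid replicate shows activation above 250% relative to neutral control wells; inactive means the rest, any valid replicate at or below 250%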;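 further: OY570 slx delta 5 strain wells were the positive control but not used for scaling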
NALP1 inh: NALP1 inhibition | inhibition, % at 10 µM | S. cerevisiae NALP1/ASC/caspase-1 growth, X-gal OD620, 72 h | 280,000 tested, 0.61% active; in the data active means inhibition mostly above about 24%, no sharp cut-off; inactive means mostly below about 32%
IMP-1 inh-2: blocks IMP-1 metallo-beta-lactamase in VIM-2 selectivity screen | shares compounds with VIM-2 inh | purified IMP-1, nitrocefin hydrolysis, epi-absorbance fluorescence | inhibition, % at 5.6 µM | 1,300 tested, under 10 active; call rule not given here;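 further: 0% = enzyme with vehicle and 100% = vehicle without enzyme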
VIM-2 FRET ctr: inhibits VIM-2 in FRET assay to exclude epi-absorbance artifacts. shares compounds with VIM-2 inh. purified VIM-2, CCF2 FRET substrate hydrolysis. inhibition, % at 5.6 µM. 1,300 tested, 23% active. AID 1857;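 active means inhibition above the mean of all tested compounds plus 3 SD, cut at about 19% in these data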;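 further: 0% = VIM-2 plus DMSO and 100% = no enzyme wells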
TEM-1 counter: TEM-1 inhibition, counter-screen for VIM-2 inhibitors; shares compounds with VIM-2 inh; AID 1866; 1,300 tested, 3% active; inhibition, % at 5.6 µM; Purified TEM-1, nitrocefin hydrolysis, epi-absorbance fluorescence;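 active means inhibition above that campaign's mean inhibition plus 3 SD, cut at about 0.46% in these data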;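 further: 0% = TEM-1 with DMSO and 100% = TEM-1 with 100 µM potassium clavulanate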
Target sequence (P62593 whole entry, looked up): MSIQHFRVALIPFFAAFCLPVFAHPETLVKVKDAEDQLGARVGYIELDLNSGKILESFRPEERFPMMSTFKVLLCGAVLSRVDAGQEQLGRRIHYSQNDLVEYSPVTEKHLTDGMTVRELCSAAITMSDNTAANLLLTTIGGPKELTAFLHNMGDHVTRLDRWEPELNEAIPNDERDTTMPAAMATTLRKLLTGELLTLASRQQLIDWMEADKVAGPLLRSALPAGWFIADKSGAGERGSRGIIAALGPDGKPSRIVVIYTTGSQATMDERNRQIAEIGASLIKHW
VIM-2 inh conf: confirmation of P. aeruginosa VIM-2 metallo-beta-lactamase inhibitors; inhibition, % at 5.6 µM; 1,300 tested, 96% active; shares compounds with VIM-2 inh; purified VIM-2, nitrocefin hydrolysis, epi-absorbance;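 active means inhibition of the VIM-2 beta-lactamase enzyme above about 11% from the earlier first-round screen, limit read from the data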;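 further: 0% = VIM-2 with DMSO and 100% = buffer wells without enzyme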
Numbers without * were called inactive. Shown are actives, neighbours in structure and some others; about 2.9% of the full set was active somewhere.

Results for Cc1cccc(-n2c(-c3ccc(Br)o3)n[nH]c2=S)c1 ?
PolyA inh: 1; NALP3 yeast inh: 12; Mot1-301 SUMO: -4

What do the screens show for `Cc1ccc2cccnc2c1N`?
PolyA inh: -2; IMP-1 inh-1: -3; NALP3 yeast inh: -1; VIM-2 inh: 16*; Mot1-301 SUMO: -6; NALP1 inh: 11; IMP-1 inh-2: -3; VIM-2 FRET ctr: -10; TEM-1 counter: -5; VIM-2 inh conf: 40*

What do the screens show for `O=[N+]([O-])c1c(Nc2ccc(O)cc2)cc(Cl)c2nonc12`?
PolyA inh: -22; IMP-1 inh-1: -3; NALP3 yeast inh: 25; VIM-2 inh: 22*; Mot1-301 SUMO: 98; NALP1 inh: 8; IMP-1 inh-2: -4; VIM-2 FRET ctr: 12; TEM-1 counter: -8; VIM-2 inh conf: 32*

How did CCc1cc(=O)oc2cc(C)cc(OCC(=O)NCc3ccncc3)c12 do in these assays?
PolyA inh: 11; IMP-1 inh-1: -1; NALP3 yeast inh: 14; VIM-2 inh: 20*; Mot1-301 SUMO: 3; NALP1 inh: -16; IMP-1 inh-2: -2; VIM-2 FRET ctr: -3; TEM-1 counter: -6; VIM-2 inh conf: 30*

Results for COc1cc2c(cc1OC)CN(C(=O)C1CCCN(C(=O)c3ccc(Cl)cc3)C1)CC2 (stereo unspecified) ?
NALP3 yeast inh: 14; Mot1-301 SUMO: 2

How did FC(F)(F)c1nc2ccccc2n2c(-c3c(Cl)cccc3Cl)nnc12 do in these assays?
PolyA inh: 4; IMP-1 inh-1: -2; NALP3 yeast inh: 16; VIM-2 inh: -1; Mot1-301 SUMO: 1; NALP1 inh: -3

How did O=C(CCNS(=O)(=O)c1ccccc1F)NC1CCCCCC1 do in these assays?
NALP3 yeast inh: 5; Mot1-301 SUMO: -13

What do the screens show for `CCN(CC)CCCNc1cc(C(F)(F)F)c(C#N)c2nc3ccccc3n12`?
PolyA inh: -8; IMP-1 inh-1: -1; NALP3 yeast inh: 1; VIM-2 inh: 29*; Mot1-301 SUMO: -9; NALP1 inh: 17; IMP-1 inh-2: -2; VIM-2 FRET ctr: -5; TEM-1 counter: -2; VIM-2 inh conf: 41*

How did C[C@@]12C(=O)N(CC3CC3)CC(=O)N1[C@H](C1CC1)[C@@H]1C(=O)N(c3ccccc3)C(=O)[C@@H]12 do in these assays?
PolyA inh: 0; IMP-1 inh-1: -1; NALP3 yeast inh: -16; VIM-2 inh: -2; Mot1-301 SUMO: -21; NALP1 inh: 5

Results for Cc1cc(Cl)n2nc(C)c(-c3ccc(Cl)cc3)c2n1 ?
IMP-1 inh-1: -2; NALP3 yeast inh: 6; VIM-2 inh: -5; NALP1 inh: -19

How did O=C(CCl)N1CCCC1c1ccc2c(c1)OCCO2 (stereo unspecified) do in these assays?
PolyA inh: -5; IMP-1 inh-1: 2; NALP3 yeast inh: 6; VIM-2 inh: -4; Mot1-301 SUMO: 4; NALP1 inh: -9

Results for CC(Oc1cc2oc(=O)c3c(c2cc1Cl)CCC3)C(=O)NC1CC(C)(C)NC(C)(C)C1 (stereo unspecified) ?
PolyA inh: 1; IMP-1 inh-1: -5; NALP3 yeast inh: 0; VIM-2 inh: 25*; Mot1-301 SUMO: -2; NALP1 inh: 0; IMP-1 inh-2: -2; VIM-2 FRET ctr: -4; TEM-1 counter: -2; VIM-2 inh conf: 35*

Source: PubChem
